Measurements pooled from the literature.
Lines come from different studies, so protocols differ.
Target: Tyrosine-protein kinase ZAP-70 (ZAP70, Homo sapiens, UniProt P43403)
One construct used (P43403 1-619): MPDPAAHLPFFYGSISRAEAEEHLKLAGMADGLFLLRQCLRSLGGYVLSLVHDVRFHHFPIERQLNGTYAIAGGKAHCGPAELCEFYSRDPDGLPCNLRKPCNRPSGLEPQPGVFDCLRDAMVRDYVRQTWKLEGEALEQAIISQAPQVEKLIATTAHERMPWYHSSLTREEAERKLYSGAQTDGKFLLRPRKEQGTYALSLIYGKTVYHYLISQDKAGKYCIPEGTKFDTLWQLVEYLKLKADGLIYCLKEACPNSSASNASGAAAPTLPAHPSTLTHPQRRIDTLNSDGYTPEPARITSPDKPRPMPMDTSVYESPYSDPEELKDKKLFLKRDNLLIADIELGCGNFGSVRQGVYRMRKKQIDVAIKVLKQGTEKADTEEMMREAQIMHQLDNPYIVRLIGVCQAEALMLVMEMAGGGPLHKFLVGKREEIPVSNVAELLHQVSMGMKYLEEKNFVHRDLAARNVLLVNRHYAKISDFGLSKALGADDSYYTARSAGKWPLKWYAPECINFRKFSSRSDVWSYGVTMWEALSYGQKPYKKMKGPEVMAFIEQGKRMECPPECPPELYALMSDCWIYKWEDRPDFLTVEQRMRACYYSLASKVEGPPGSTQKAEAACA

CCN(CC)CCNC(=O)c1c(C)[nH]c(/C=C2\C(=O)Nc3ccc(F)cc32)c1C — inhibition (enzyme activity; inhibitor; 10 µM): 11%
CC(C)(O)[C@H]1CC[C@H](Nc2ccc3ncc(-c4cccc(C(F)(F)F)c4)n3n2)CC1 — remaining activity (enzyme activity; inhibitor; 1 µM): 93.4%
COc1ccc2c(c1)O[C@H](c1ccc(OC)c(OC)c1)C[C@@H]2NC(=O)C1(c2ccc3c(c2)OC(F)(F)O3)CC1 — remaining binding (cell-free assay; competition with immobilised ligand; 1 µM): 93%
CNCc1ccc(-c2cc(-c3nc(-c4ccc(S(=O)(=O)C(C)C)cc4)cnc3N)on2)cc1 — inhibition (enzyme activity; inhibitor; 0.4 µM): 0%
COc1cc(Nc2cnc(C#N)c(O[C@H](C)CN(C)C)n2)ncc1-c1cnn(C)c1 — remaining activity (enzyme activity; inhibitor; radiometric; 1 µM): 104%
CCCOc1ccc(OC)c(F)c1C(=O)c1ccc(C(=O)N[C@@H]2CNC[C@H]2NC(=O)c2ccc3[nH]ncc3c2)cc1 — remaining activity (enzyme activity; inhibitor; 10 µM): 90%
O=C(N[C@H]1CCCCC/C=C\C2C[C@@]2(C(=O)O)NC(=O)[C@@H]2C[C@@H](Oc3ccncc3)CN2C1=O)OC1CCCC1 (stereo partly shown) — remaining binding (binding; competition with immobilised ligand; 1 µM): 96%
CCN(CC)c1ccc(C2=NNC(=O)CC2C)cc1[N+](=O)[O-] (stereo not shown) — remaining activity (enzyme activity; inhibitor; 10 µM): 67%
CS(=O)(=O)Nc1cccc(-c2csc(NC(=O)CSc3nc4nccnc4c(=O)n3CCc3ccccc3)n2)c1 — inhibition (enzyme activity; inhibitor; 10 µM): 9%
COc1cc(-c2cn(C3CCc4ccccc4N(CC(F)(F)F)C3=O)nn2)ccc1-n1ccc(C)n1 (stereo not shown) — remaining binding (cell-free assay; competition with immobilised ligand; 1 µM): 82%
CNC(=O)c1cc(Oc2ccc(NC(=O)Nc3ccc(Cl)c(C(F)(F)F)c3)cc2)ccn1 — inhibition (enzyme activity; inhibitor; 0.3 µM): -1%
CC/C(=N\NC(=O)NCc1cccc(O)c1)c1ccc(O)c(C)c1O — inhibition (enzyme activity; inhibitor; 0.1 µM): -2.1%
Cc1cc(NC(=O)c2cccc3cc(-c4cccc5[nH]nc(N)c45)ccc23)ccc1F — activity vs control (enzyme activity; inhibitor; 0.1 µM): 109%
FC(F)(F)Oc1cccc(-c2cnc3ccc(-c4ccncc4)nn23)c1 — activity vs control (enzyme activity; inhibitor; radiometric; 5 µM): 104%
Cc1sc(C(=O)NC2COC2)cc1-n1cc(NC(=O)Nc2c(F)cccc2Cl)cn1 — remaining activity (enzyme activity; inhibitor; 10 µM): 103%
C[C@@H]1CN(c2cc(-c3n[nH]c4ccc(OC5(C)CC5)cc34)ncn2)C[C@H](C)O1 — remaining binding (cell-free assay; competition with immobilised ligand; 0.1 µM): 83%
Cc1cnc(NC2CCOCC2)nc1-n1cnc(C(=O)NC(CN)c2cc(F)cc(Cl)c2)c1 (stereo not shown) — remaining activity (enzyme activity; inhibitor; radiometric; 1 µM): 115%
Nc1nc(Nc2ccc(S(N)(=O)=O)cc2)nn1C(=O)c1c(F)cccc1F — remaining signal (cell-free assay; 0.5 µM): 94.8%
O=C(O)c1cc(-c2ccc(C3CCNCC3)cc2)c2ccc(-c3ccc(C(F)(F)F)cc3)cc2c1 — remaining binding (cell-free assay; competition with immobilised ligand; 1 µM): 100%
CCCS(=O)(=O)Nc1ccc(F)c(C(=O)c2c[nH]c3ncc(-c4ccc(Cl)cc4)cc23)c1F — inhibition (enzyme activity; inhibitor; 1 µM): < 10%
CCCOc1ccc([C@H]2[C@H](C(=O)O)[C@@H](c3ccc4c(c3)OCO4)CN2CC(=O)Nc2c(CC)cccc2CC)cc1 — remaining binding (cell-free assay; competition with immobilised ligand; 1 µM): 50%
CCN(CC)CCNC(=O)c1c(C)[nH]c(/C=C2\C(=O)Nc3ccc(F)cc32)c1C — remaining activity (enzyme activity; inhibitor; 0.1 µM): 101%
O=C(Nc1ccc(Oc2ccc(F)cc2)cc1)N1CCc2ncccc2[C@H]1c1ccc(F)cc1 — remaining binding (cell-free assay; competition with immobilised ligand; 1 µM): 91%
COc1cc2ncnc(Nc3ccc(Oc4ccccc4)c(C)c3C)c2cc1OC — inhibition (enzyme activity; inhibitor; 1 µM): -2%
Cc1[nH]c(/C=C2\C(=O)Nc3ccc(F)cc32)c(C)c1C(=O)N[C@H]1CCN(C(=O)N(C)C)C1 — remaining activity (enzyme activity; inhibitor; 0.1 µM): 105%
Cc1cc(C)c(-n2ccn3nc(-c4cccnc4)cc23)cc1NC(=O)c1cc(C#N)cc(S(F)(F)(F)(F)F)c1 — remaining binding (cell-free assay; competition with immobilised ligand; 0.1 µM): 79.9%
O=C(Nc1cnn(-c2csc(C(=O)NC3COC3)c2)c1)Nc1ccccc1Cl — remaining activity (enzyme activity; inhibitor; 5 µM): 102%
N#CCCc1ccc2c(c1)-c1[nH]c3ccc([N+](=O)[O-])cc3c1CC(=O)N2 — remaining signal (cell-free assay; 0.5 µM): 106%
Cc1ccc(C(=O)Nc2ccc(CN3CCN(C)CC3)c(C(F)(F)F)c2)cc1C#Cc1cnc2cccnn12 — remaining activity (enzyme activity; inhibitor; 23.5 nM): 99%
CC(C)(C)c1nc(-c2cccc(NS(=O)(=O)c3c(F)cccc3F)c2F)c(-c2ccnc(N)n2)s1 — remaining activity (enzyme activity; inhibitor; radiometric; 1 µM): 92%
O=C1Nc2ccc(Cl)cc2C1=Cc1cc(Cl)c(O)c(Cl)c1 — remaining signal (cell-free assay; 0.5 µM): 95%
